# Measured values pooled from the literature.
# Lines come from different studies, so protocols differ.
# PIK3CD: Phosphatidylinositol 4,5-bisphosphate 3-kinase catalytic subunit delta isoform (PIK3CD, Homo sapiens, UniProt O00329)
SMILES,target,read-out,mode,technique,concentration,measurement,value
CO[C@@H]1[C@H](N(C)C(=O)c2ccccc2)C[C@H]2O[C@]1(C)n1c3ccccc3c3c4c(c5c6ccccc6n2c5c31)C(=O)NC4,PIK3CD,enzyme activity,inhibitor,,1 µM,inhibition,0%
C#Cc1cc(-c2cc(Nc3nc(N[C@@H](C)c4ccc(F)cn4)ncc3Cl)n[nH]2)ccc1C=O,PIK3CD,enzyme activity,inhibitor,,0.2 µM,inhibition,29.3%
C=CC(=O)N1CCC([C@@H]2CCNc3c(C(N)=O)c(-c4ccc(Oc5ccccc5)cc4)nn32)CC1,PIK3CD,enzyme activity,inhibitor,,1 µM,inhibition,11%
COc1ccc2[nH]c3c4[nH]c5ccc(OC)cc5c4c4c(c3c2c1)C(=O)NC4=O,PIK3CD,binding,,,1 µM,remaining binding,64%
CC(C)S(=O)(=O)c1ccc2nccc(Nc3ccc4sc(C5CCCC5)nc4c3)c2c1,"Phosphatidylinositol 4,5-bisphosphate 3-kinase catalytic subunit delta isoform, with p85 (PIK3CD, Homo sapiens, UniProt O00329)",enzyme activity,inhibitor,,1 µM,activity vs control,91%
CCCCC(=O)Nc1ccc(-c2ccc3ncn(CCC)c(=O)c3c2)cn1,PIK3CD,binding,,competition with immobilised ligand,0.5 µM,remaining binding,100%
Cc1cc(O)c(-c2ccc([C@@H](C)CN(C)C)cc2)c2c1[nH]c(=O)c1sccc12,PIK3CD,enzyme activity,inhibitor,,0.1 µM,inhibition,-6.12%
C[C@H]1CC[C@H](n2c3cnccc3c3cnc(Nc4ccc5c(n4)CCN(C(=O)CO)C5)nc32)CC1,PIK3CD,cell-free assay,,,1 µM,remaining signal,87%
C1=C/COCc2cc(ccc2OCCN2CCCC2)Nc2nccc(n2)-c2cccc(c2)COC/1,PIK3CD,binding,,,0.1 µM,remaining binding,30%
